We go through 30 compounds from ChEMBL document CHEMBL1147175, “Synthesis of dioxane-based antiviral agents and evaluation of their biological activities as inhibitors of Sindbis virus replication” (Bioorg Med Chem, 2007).

Data set [1] has as its system Sindbis virus. The data set is described as follows: Antiviral activity against Sindbis virus replication in BHK cells at 10^-3 mM after 12 hrs by luciferase assay.
The nature of data set [2]: Cytotoxicity against BHK cells by XTT assay. Format: cell-based, Mesocricetus auratus. As to conditions: hamster. Summed up: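 Uninfected BHK cells were treated with a range of compound concentrations. Viability was read with an XTT colorimetric kit, where mitochondrial dehydrogenases form a coloured product read at 450 nm.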
On the technique in general: Formazan colour is commonly taken as a measure of viable cells.

The test system of data set [3] is Sindbis virus. The data set is described as follows: Antiviral activity against Sindbis virus replication in BHK cells after 12 hrs by luciferase assay.
In data set [4] the test system is Sindbis virus. Put plainly: Antiviral activity against Sindbis virus replication in BHK cells after 12 hrs by luciferase assay. Format: functional, organism-based. Summed up:
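BHK cells grown to confluency were infected with luciferase-reporter Sindbis virus (SIN-IRES-Luc) at MOI below 1. Medium containing compound below cytotoxic concentrations was then added, and cells were incubated 12 h at 37 °C. Luciferase was measured in cell extracts by luminometer. EC50 is the concentration giving a 50% reduction in virus production.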

A short description of data set [5]: Therapeutic index, ratio of EC50 for Sindbis virus to CC50 for BHK cells. Format: cell-based. The note with it: hamster, read-out: TI. A digest of the protocol:
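Therapeutic index was calculated as the […] (XTT viability of uninfected BHK cells).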

Setting [6] is: in the assay text read “luciferase assay” for “XTT assay”.

Active and inactive are the calls of the source. The rule behind the calls is not given here.

Usually CC50 stands for the concentration that lowers cell viability or growth by half. Lower therefore signals greater toxicity to the cells. Regarding `ON=C(C[C@@H]1COCCO1)C[C@@H]1COCCO1`, in the data set with Sindbis virus [1], the result was inactive. In data set [2], this compound displayed a CC50 of over 1 mM.
On the same counts, the results for `CON=C(C[C@@H]1COCCO1)C[C@@H]1COCCO1` are “inactive” and over 1 mM.
The like results for `C(C[C@@H]1COCCO1)C[C@H]1COCCO1` (mixture of isomers) were, in that order, “inactive” and over 1 mM.
What is called EC50 is the midpoint of the concentration-response curve. A low value points to greater potency. In the data set with Sindbis virus [3], `ClCCOC[C@@H]1CO1` had an EC50 of 1 mM. This compound registered a CC50 in data set [2] of over 5 mM.
In data set [2], `C(CC[C@@H]1COCCO1)C[C@@H]1COCCO1` displayed a CC50 of over 1 mM. This compound registered an EC50 in the data set with Sindbis virus [4] (setting [6]) of 1.5 mM.
On to `OCC[C@H]1COCCO1`, for which the outcome in the data set with Sindbis virus [1] was inactive. The CC50 in data set [2] was over 1 mM.
In data set [2], `C(CC[C@@H]1COCCO1)CC[C@@H]1COCCO1` gave a CC50 of over 1 mM. In the data set with Sindbis virus [4] (setting [6]), this compound came in with an EC50 of 1.5 mM.
For `COc1ccc(CCN(C)CCC[C@](C#N)(c2ccc(OC)c(OC)c2)C(C)C)cc1OC`, the midpoint of the response in the data set on Sindbis virus [4] (setting [6]), the EC50, lay at 1.3 mM.
In the case of `C1CSC(C[C@H]2COCCO2)(C[C@H]2COCCO2)SC1`, the result in the data set with Sindbis virus [1] was inactive. In data set [2], this compound registered a CC50 of over 1 mM.
The like results for `OC(CC[C@@H]1COCCO1)C[C@@H]1COCCO1` (stereo not given in full) were, in that order, “inactive” and over 1 mM.
Take `OC[C@H]1COCCO1`: the CC50 in data set [2] was over 5 mM. This compound also had an EC50 with Sindbis virus [4] (setting [6]) of 1.5 mM.
Consider `C(C[C@@H]1COCCO1)C[C@@H]1COCCO1`, for which the 50% cytotoxic concentration (CC50) in data set [2] is over 1 mM. Moreover, the EC50 in the data set with Sindbis virus [4] (setting [6]) was 0.014 mM. Further, the selectivity ratio in data set [5] was over 71.
As for `O=C(CCC[C@@H]1COCCO1)C[C@@H]1COCCO1`, in the data set with Sindbis virus [1], the outcome was inactive.
The compound `OCC[C@@H]1COCCO1` showed a CC50 in data set [2] of over 1 mM. In the data set with Sindbis virus [4] (setting [6]), this compound gave an EC50 of 1.4 mM.
In data set [2], `OC[C@@H]1COCCO1` showed a CC50 of over 1 mM. Besides, the EC50 in the data set with Sindbis virus [4] (setting [6]) is 0.0034 mM. In addition, the selectivity ratio in data set [5] was over 294.
`OCCC[C@@H]1COCCO1`: the result with Sindbis virus [1] was inactive. The CC50 in data set [2] was over 1 mM.
Turning to `C1CSC(C[C@H]2COCCO2)SC1`, the CC50 in data set [2] was over 1 mM. In the data set with Sindbis virus [4] (setting [6]), this compound gave an EC50 of 1 mM.
Regarding `C(C[C@H]1COCCO1)C[C@H]1COCCO1`, the outcome in the data set on Sindbis virus [1] was inactive. The compound further yielded a CC50 in data set [2] of over 1 mM.
`OC(C[C@@H]1COCCO1)C[C@@H]1COCCO1`: the CC50 in data set [2] is over 1 mM. In the data set on Sindbis virus [4] (setting [6]), this compound showed an EC50 of 0.67 mM.
The like results for `C1CSC(C[C@H]2COCCO2)(C[C@@H]2COCCO2)SC1` were, in that order, over 1 mM and 0.029 mM.
Regarding `c1ccc(CCCC[C@@H]2COCCO2)cc1`, in the data set on Sindbis virus [1], the result was inactive. The CC50 in data set [2] was over 1 mM.
On the same counts, the results for `O=C(C[C@@H]1COCCO1)C[C@@H]1COCCO1` are “inactive” and over 1 mM.
With `C1CSC(CC[C@@H]2COCCO2)(C[C@@H]2COCCO2)SC1`, the outcome in the data set on Sindbis virus [1] was inactive. This compound also came in with a CC50 in data set [2] of over 1 mM.
The like results for `C1CSC(CC[C@@H]2COCCO2)SC1` were, in that order, “inactive” and over 1 mM.
The compound `CN(C)CCCN1c2ccccc2Sc2ccc(Cl)cc21` [CHLORPROMAZINE] came in with a CC50 in data set [2] of 0.1 mM. In addition, the EC50 in the data set on Sindbis virus [4] (setting [6]) was determined as 0.0082 mM.
Compound `O=CC[C@H]1COCCO1` showed a CC50 in data set [2] of over 5 mM. In the data set with Sindbis virus [4], this compound registered a concentration for a half-maximal effect (EC50) of 0.46 mM.
`CC(O)[C@H]1COCCO1` (stereo not given in full): the CC50 in data set [2] amounted to 1 mM. In addition, the EC50 in the data set with Sindbis virus [4] (setting [6]) came out at 0.099 mM.
On the same counts, the results for `ClCCOC[C@H]1CO1` are over 1 mM and 1 mM.
Turning to `O=C(CC[C@@H]1COCCO1)C[C@@H]1COCCO1`, the result in the data set on Sindbis virus [1] was inactive. In data set [2], this compound displayed a CC50 of over 1 mM.
`ICC[C@@H]1COCCO1`: the CC50 in data set [2] is over 1 mM. Also, the EC50 with Sindbis virus [4] (setting [6]) is 0.25 mM.
